Experimental data: article PMC5148661 (ACS infectious diseases, 2016)
≈ marks a conversion by molar mass, not a printed value. Where two headings read alike, the source gives them in different places.

Assays:
[1] = system: Human HepG2 cells; assay: cytotoxicity against a human cell line; type: cell-based; settings: read-out: HepG2 growth inhibition EC50; 95% CI in parentheses
[2] = target: P. cynomolgi DHODH (Plasmodium cynomolgi, UniProt K6UE05); settings: read-out: P. cynomolgi DHODH IC50; cited from earlier work
P. cynomolgi DHODH, sequence (K6UE05 1-385): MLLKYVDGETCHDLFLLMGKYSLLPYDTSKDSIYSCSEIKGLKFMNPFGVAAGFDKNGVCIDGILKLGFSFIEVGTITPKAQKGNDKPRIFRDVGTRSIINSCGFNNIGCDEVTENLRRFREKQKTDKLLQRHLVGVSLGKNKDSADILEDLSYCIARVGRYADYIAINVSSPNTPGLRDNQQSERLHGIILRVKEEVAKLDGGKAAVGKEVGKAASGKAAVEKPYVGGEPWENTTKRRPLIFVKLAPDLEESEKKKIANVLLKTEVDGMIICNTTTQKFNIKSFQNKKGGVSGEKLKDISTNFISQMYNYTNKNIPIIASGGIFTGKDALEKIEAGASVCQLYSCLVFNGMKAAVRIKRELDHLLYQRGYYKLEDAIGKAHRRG

[3] = system: P. falciparum 3D7A parasites; settings: DSM265, cited from earlier work
[4] = target: Minipig DHODH (Sus scrofa, UniProt F1S3B0); settings: read-out: Minipig DHODH IC50; cited from earlier work
Minipig DHODH, sequence (F1S3B0 1-395): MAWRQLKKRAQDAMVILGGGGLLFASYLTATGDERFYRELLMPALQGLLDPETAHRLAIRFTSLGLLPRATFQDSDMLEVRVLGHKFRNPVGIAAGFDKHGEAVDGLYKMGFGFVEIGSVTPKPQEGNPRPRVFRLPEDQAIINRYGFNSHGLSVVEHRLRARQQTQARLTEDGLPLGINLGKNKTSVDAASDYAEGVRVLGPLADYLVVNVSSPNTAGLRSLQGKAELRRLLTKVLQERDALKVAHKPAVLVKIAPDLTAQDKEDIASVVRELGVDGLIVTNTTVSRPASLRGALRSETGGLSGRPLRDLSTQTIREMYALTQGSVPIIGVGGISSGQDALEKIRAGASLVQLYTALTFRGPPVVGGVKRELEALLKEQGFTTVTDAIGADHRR

[5] = dogs; DSM265; cited from earlier work
[6] = across species; DSM265; cited from earlier work
[7] = kinetic solubility in pH 6.5 buffer; type: physicochemical; settings: aqueous buffer pH 6.5, pH 6.5
[8] = DSM265; cited from earlier work
[9] = system: P. vivax field isolates; assay: ex vivo 48 h schizont maturation assay; type: cell-based
Summary of the method: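 Field isolates came from patients at malaria clinics in Timika, Papua, Indonesia, and were tested in a 48 h schizont maturation assay adapted from the WHO microtest at 2% hematocrit. P. falciparum was run in RPMI 1640 with 10% AB+ human serum. P. vivax was run in McCoy's 5A with 20% AB+ human serum.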

[10] = target: Rabbit DHODH (Oryctolagus cuniculus, UniProt G1SWF3); settings: read-out: Rabbit DHODH IC50; cited from earlier work
Rabbit DHODH, sequence (G1SWF3 1-395): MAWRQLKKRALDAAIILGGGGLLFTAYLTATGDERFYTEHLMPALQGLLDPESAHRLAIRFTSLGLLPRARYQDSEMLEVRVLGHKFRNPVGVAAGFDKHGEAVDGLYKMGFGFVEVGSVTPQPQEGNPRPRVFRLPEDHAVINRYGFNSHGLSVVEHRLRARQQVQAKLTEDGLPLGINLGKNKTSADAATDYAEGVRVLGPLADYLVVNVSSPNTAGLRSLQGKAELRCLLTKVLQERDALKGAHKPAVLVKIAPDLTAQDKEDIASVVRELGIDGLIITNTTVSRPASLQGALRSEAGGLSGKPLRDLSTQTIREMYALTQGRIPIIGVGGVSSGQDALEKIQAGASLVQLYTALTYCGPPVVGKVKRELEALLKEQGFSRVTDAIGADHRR

[11] = system: P. falciparum 3D7; settings: cited from earlier work

SMILES	EC50 [1] [nM]	IC50 [2] [nM]	EC50 ([3]; read-out: EC50, 48 h growth assay (PRR), P. falciparum 3D7, 48 h) [nM]	EC50 ([3]; read-out: unbound EC50, P. falciparum 3D7 48 h growth assay (PRR)) [nM]	IC50 [4] [nM]	systemic plasma clearance [5] [mL/min/kg]	unbound intrinsic clearance [5] [mL/min/kg]	oral bioavailability [6]	solubility kinetic [7] [µg/mL]	predicted human half-life [8] [h]	sensitivity of P. vivax versus P. falciparum field isolates [9] [fold]	IC50 [10] [nM]	EC50 ([11]; read-out: Pf3D7 EC50, whole cell P. falciparum 3D7, albumax media, 72 h) [nM]	EC50 ([11]; read-out: unbound EC50, P. falciparum 3D7 in vitro 72 h growth assay, DSM265) [nM]
O=C(O)c1[nH]c(=O)[nH]c(=O)c1F [5-fluoroorotate, reference compound]	770													
Cc1cc(Nc2ccc(S(F)(F)(F)(F)F)cc2)n2nc(C(C)(F)F)nc2n1 [DSM265]		12	11	1.9	~100000	1.2	183	20-70%	12.5 (≈ 30.1 µM)	100	5	> 100000	4.3	0.73
